Measured values reported in ChEMBL document CHEMBL5344437, “Novel Drug Screening Assay for Acanthamoeba castellanii and the Anti-Amoebic Effect of Carbonic Anhydrase Inhibitors” (J Med Chem, 2024).
Active and inactive are the calls of the source. The rule behind the calls is not given here.

How the values were obtained:
Assay type in all cases: functional, organism-based
[1] = system: Acanthamoeba castellanii; experiment: Anti-amoebic activity against Acanthamoeba castellanii ATCC 30010 cyst assessed as inhibition of excystation at >= 10 uM incubated for 72 hrs by crystal violet staining based assay
[2] = system: Acanthamoeba castellanii; experiment: Anti-amoebic activity against Acanthamoeba castellanii ATCC 30010 trophozoites assessed as reduction in amoebic growth at 1 to 100 uM incubated for 24 to 72 hrs by crystal violet staining based assay; conditions: dose 1-100 µM, time 24-72 hrs
Procedure, shortened: (§1)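 Trophozoites scraped from an axenic PYG culture at +25 °C were plated at 1000 cells per well with an inhibitor dilution series in PYG medium, with a separate plate for each time point (24, 48, 72 h). Cells were fixed with methanol, stained with 0.1% crystal violet, dissolved in 10% acetic acid and read at 590 nm. Two experiments, 6–15 wells per concentration; unpaired t-test versus control at 72 h.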

[3] = system: Acanthamoeba castellanii; experiment: Anti-amoebic activity against Acanthamoeba castellanii ATCC 30010 trophozoites assessed as reduction in amoebic growth at 1 to 100 nM incubated for 24 to 72 hrs by crystal violet staining based assay; conditions: dose 1-100 nM, time 24-72 hrs; procedure, shortened: as §1
[4] = system: Acanthamoeba castellanii; experiment: Anti-amoebic activity against Acanthamoeba castellanii ATCC 30010 cyst assessed as reduction in cyst survival at 9.38 uM incubated for 24 to 72 hrs by crystal violet staining based assay; conditions: time 24-72 hrs
Procedure, shortened: (§2)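 Cyst survival: after 24, 48 or 72 h of inhibitor exposure of 1000 cells per well in PYG, the medium-inhibitor solution was moved to a new plate and topped up with fresh medium. It was then incubated 5 days at +25 °C so cysts could excyst. Wells were fixed with methanol, stained with 0.1% crystal violet, eluted with 10% acetic acid and read at 590 nm. Unpaired t-test versus control at 72 h.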

[5] = system: Acanthamoeba castellanii; experiment: Anti-amoebic activity against Acanthamoeba castellanii ATCC 30010 cyst assessed as inhibition of excystation at 188 nM incubated for 72 hrs by crystal violet staining based assay
[6] = system: Acanthamoeba castellanii; experiment: Anti-amoebic activity against Acanthamoeba castellanii ATCC 30010 trophozoites assessed as reduction in amoebic growth at 938 nM incubated for 24 to 72 hrs by crystal violet staining based assay; conditions: time 24-72 hrs; procedure, shortened: as §1
[7] = system: Acanthamoeba castellanii; experiment: Anti-amoebic activity against Acanthamoeba castellanii ATCC 30010 trophozoites assessed as reduction in amoebic growth at 100 nM incubated for 24 to 72 hrs by crystal violet staining based assay; conditions: time 24-72 hrs; procedure, shortened: as §1
[8] = system: Acanthamoeba castellanii; experiment: Anti-amoebic activity against Acanthamoeba castellanii ATCC 30010 cyst assessed as reduction in cyst survival at […] incubated for 24 to 72 hrs by crystal violet staining based assay; conditions: time 24-72 hrs; procedure, shortened: as §2
[9] = system: Acanthamoeba castellanii; experiment: Anti-amoebic activity against Acanthamoeba castellanii ATCC 30010 cyst assessed as inhibition of excystation at 10 uM incubated for 72 hrs by crystal violet staining based assay
[10] = system: Acanthamoeba castellanii; experiment: Anti-amoebic activity against Acanthamoeba castellanii ATCC 30010 cyst assessed as reduction in cyst survival at 1 mM incubated for 24 to 72 hrs by crystal violet staining based assay; conditions: time 24-72 hrs
Procedure, shortened: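 Scraped PYG-grown cells, 1000 per well, exposed 24, 48 or 72 h at +25 °C. Medium-inhibitor solution then moved to new plates, topped with fresh medium, and held 5 days at +25 °C to allow excystation. Methanol fix, 0.1% crystal violet, 10% acetic acid, A590. Unpaired t-test vs control at 72 h.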

[11] = system: Acanthamoeba castellanii; experiment: Anti-amoebic activity against Acanthamoeba castellanii ATCC 30010 cyst assessed as inhibition of excystation at 100 uM incubated for 72 hrs by crystal violet staining based assay
Procedure, shortened: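 Axenic culture in PYG medium at +25 °C, grown past peak density to induce encystment; 1000 cysts per well added to inhibitor diluted in PYG, incubated 72 h at +25 °C. Methanol fix, 0.1% crystal violet stain (remaining cysts washed off), dissolve in 10% acetic acid, absorbance 590 nm. Unpaired t-test vs drug-free control; 6 replicates.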

[12] = system: Acanthamoeba castellanii; experiment: Anti-amoebic activity against Acanthamoeba castellanii ATCC 30010 trophozoites assessed as reduction in amoebic growth at 100 uM incubated for 24 to 72 hrs by crystal violet staining based assay; conditions: time 24-72 hrs
Procedure, shortened: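 Trophozoites scraped from steady-state PYG culture, 1000 cells per well in inhibitor-containing PYG, +25 °C, separate plates read at 24, 48, 72 h. Methanol fix, 0.1% crystal violet, 10% acetic acid elution, A590. Two experiments, ≥3 wells each. Unpaired t-test vs drug-free control at 72 h.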

[13] = system: Acanthamoeba castellanii; experiment: Anti-amoebic activity against Acanthamoeba castellanii ATCC 30010 cyst assessed as reduction in cyst survival at 7.81 to 250 uM incubated for 24 to 72 hrs by crystal violet staining based assay; conditions: dose 7.81-250 µM, time 24-72 hrs; procedure, shortened: as §2
[14] = system: Acanthamoeba castellanii; experiment: Anti-amoebic activity against Acanthamoeba castellanii ATCC 30010 cyst assessed as reduction in cyst survival at >= 500 uM incubated for 24 to 72 hrs by crystal violet staining based assay; conditions: time 24-72 hrs; procedure, shortened: as §2
[15] = system: Acanthamoeba castellanii; experiment: Anti-amoebic activity against Acanthamoeba castellanii ATCC 30010 cyst assessed as inhibition of excystation at >= 62.5 uM incubated for 72 hrs by crystal violet staining based assay
[16] = system: Acanthamoeba castellanii; experiment: Anti-amoebic activity against Acanthamoeba castellanii ATCC 30010 trophozoites assessed as reduction in amoebic growth at 15.6 uM incubated for 24 to 72 hrs by crystal violet staining based assay; conditions: time 24-72 hrs; procedure, shortened: as §1

Question: For `CCN[C@H]1CN(CCCOC)S(=O)(=O)c2sc(S(N)(=O)=O)cc21`, which Activity [1] is on record?
Answer: Active

Question: And the Activity [2]?
Answer: inactive

Question: And the Activity [3]?
Answer: inactive

Question: `CCOc1ccc2nc(S(N)(=O)=O)sc2c1` was tested. Which Activity [4] did it give?
Answer: Active

Question: And the Activity [5]?
Answer: Active

Question: And the Activity [6]?
Answer: Active

Question: For `CCN[C@H]1C[C@H](C)S(=O)(=O)c2sc(S(N)(=O)=O)cc21`, which Activity [7] is on record?
Answer: Active

Question: What about the Activity [8] of the same molecule?
Answer: Active

Question: And the Activity [9]?
Answer: Active

Question: For `CC(=O)Nc1nnc(S(N)(=O)=O)s1`, which Activity [10] is on record?
Answer: Active

Question: And the Activity [11]?
Answer: Active

Question: What about the Activity [12] of the same molecule?
Answer: Active

Question: How did the Activity [13] turn out when `NN1CCN(NC(=S)S)CC1` was run?
Answer: inactive

Question: And the Activity [14]?
Answer: Active

Question: What about the Activity [15] of the same molecule?
Answer: Active

Question: What about the Activity [16] of the same molecule?
Answer: Active
